# “And” between values parts separate entries of the source, which are not always exact repeats. Identical values can stand only once.
# System: HEK-293T
# Assay: Multiplex assay against HEK293T
# Type: toxicity, cell-based
# Conditions: human, number of replicates 2
# Summary of the method: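 Cells stained live at seeding with Hoechst33342, BioTracker Green Microtubule Cytoskeleton Dye, MitoTracker Red and Annexin V Alexa Fluor 680 were imaged on a CQ1 microscope at 37°C and 5% CO2 after compound addition. Their classification by CellPathfinder machine-learning gating ran from Hoechst high-intensity objects versus normal cells, to healthy, pyknosed or fragmented nuclei among normal cells, to mitotic or apoptotic among pyknosed cells. Tubulin, mitochondrial-mass and membrane-permeability phenotypes are per cents of healthy-nucleus cells.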
# [1] = 12 h, 1 µM, compound concentration 1 uM
# [2] = 12 h, 10 µM, compound concentration 10 uM
# [3] = 24 h, 1 µM, compound concentration 1 uM
# [4] = 24 h, 10 µM, compound concentration 10 uM
# [5] = 48 h, 1 µM, compound concentration 1 uM
# [6] = 48 h, 10 µM, compound concentration 10 uM
structure (smiles),measurement,setting,value
CCN(CC)C/C=C/C(=O)Nc1cc2c(Nc3ccc(F)c(Cl)c3)ncnc2cc1OCC1CC1,Population Apoptotic (%),[1],61% and 46%
same,Population Fragmented Nuclei (%),[1],3% and 4%
same,Population Healthy Nuclei (%),[1],79%
same,Population Hoechst High Intensity Objects (%),[1],4% and 7%
same,Population Membrane Permeable-Phenotype (%),[1],6% and 5%
same,Population Mitochondria Different-Phenotype (%),[1],26% and 30%
same,Population Mitotic Cells (%),[1],38% and 53%
same,Population Normal (%),[1],95% and 92%
same,Population Pyknosed Nuclei (%),[1],17% and 15%
same,Population Tubulin-Different-Phenotype (%),[1],81% and 90%
same,Total Cell Count,[1],435 and 525
same,Population Apoptotic (%),[2],81% and 84%
same,Population Fragmented Nuclei (%),[2],1% and 6%
same,Population Healthy Nuclei (%),[2],68% and 69%
same,Population Hoechst High Intensity Objects (%),[2],8% and 6%
same,Population Membrane Permeable-Phenotype (%),[2],4% and 3%
same,Population Mitochondria Different-Phenotype (%),[2],76% and 83%
same,Population Mitotic Cells (%),[2],18% and 15%
same,Population Normal (%),[2],91% and 93%
same,Population Pyknosed Nuclei (%),[2],29% and 23%
same,Population Tubulin-Different-Phenotype (%),[2],84% and 78%
same,Total Cell Count,[2],283 and 298
same,Population Apoptotic (%),[3],50%
same,Population Fragmented Nuclei (%),[3],5% and 6%
same,Population Healthy Nuclei (%),[3],81% and 84%
same,Population Hoechst High Intensity Objects (%),[3],6% and 9%
same,Population Membrane Permeable-Phenotype (%),[3],4% and 5%
same,Population Mitochondria Different-Phenotype (%),[3],14% and 19%
same,Population Mitotic Cells (%),[3],50% and 49%
same,Population Normal (%),[3],93% and 90%
same,Population Pyknosed Nuclei (%),[3],12% and 8%
same,Population Tubulin-Different-Phenotype (%),[3],59% and 72%
same,Total Cell Count,[3],687 and 743
same,Population Apoptotic (%),[4],84% and 81%
same,Population Fragmented Nuclei (%),[4],2% and 4%
same,Population Healthy Nuclei (%),[4],47% and 45%
same,Population Hoechst High Intensity Objects (%),[4],10%
same,Population Membrane Permeable-Phenotype (%),[4],2% and 1%
same,Population Mitochondria Different-Phenotype (%),[4],92% and 93%
same,Population Mitotic Cells (%),[4],15% and 18%
same,Population Normal (%),[4],89%
same,Population Pyknosed Nuclei (%),[4],49%
same,Population Tubulin-Different-Phenotype (%),[4],88% and 77%
same,Total Cell Count,[4],274 and 323
same,Population Apoptotic (%),[5],30%
same,Population Fragmented Nuclei (%),[5],9%
same,Population Healthy Nuclei (%),[5],84%
same,Population Hoechst High Intensity Objects (%),[5],9% and 7%
same,Population Membrane Permeable-Phenotype (%),[5],4% and 6%
same,Population Mitochondria Different-Phenotype (%),[5],5% and 2%
same,Population Mitotic Cells (%),[5],69%
same,Population Normal (%),[5],90% and 92%
same,Population Pyknosed Nuclei (%),[5],5% and 6%
same,Population Tubulin-Different-Phenotype (%),[5],53% and 34%
same,Total Cell Count,[5],1264 and 1265
same,Population Apoptotic (%),[6],84% and 87%
same,Population Fragmented Nuclei (%),[6],7% and 11%
same,Population Healthy Nuclei (%),[6],32% and 33%
same,Population Hoechst High Intensity Objects (%),[6],8% and 15%
same,Population Membrane Permeable-Phenotype (%),[6],5% and 2%
same,Population Mitochondria Different-Phenotype (%),[6],87% and 94%
same,Population Mitotic Cells (%),[6],15% and 12%
same,Population Normal (%),[6],91% and 84%
same,Population Pyknosed Nuclei (%),[6],59% and 55%
same,Population Tubulin-Different-Phenotype (%),[6],84% and 80%
same,Total Cell Count,[6],396 and 360
COc1cc(N(C)c2ccnc3ccc(C(F)(F)F)cc23)cc(OC)c1OC,Population Apoptotic (%),[1],58% and 48%
same,Population Fragmented Nuclei (%),[1],5% and 4%
same,Population Healthy Nuclei (%),[1],81% and 79%
same,Population Hoechst High Intensity Objects (%),[1],7% and 6%
same,Population Membrane Permeable-Phenotype (%),[1],2% and 5%
same,Population Mitochondria Different-Phenotype (%),[1],13% and 17%
same,Population Mitotic Cells (%),[1],41% and 51%
same,Population Normal (%),[1],92% and 93%
same,Population Pyknosed Nuclei (%),[1],12% and 16%
same,Population Tubulin-Different-Phenotype (%),[1],50% and 48%
same,Total Cell Count,[1],523 and 568
same,Population Apoptotic (%),[2],42% and 52%
same,Population Fragmented Nuclei (%),[2],3% and 2%
same,Population Healthy Nuclei (%),[2],82% and 80%
same,Population Hoechst High Intensity Objects (%),[2],5%
same,Population Membrane Permeable-Phenotype (%),[2],5% and 3%
same,Population Mitochondria Different-Phenotype (%),[2],34% and 29%
same,Population Mitotic Cells (%),[2],57% and 47%
same,Population Normal (%),[2],94%
same,Population Pyknosed Nuclei (%),[2],14% and 17%
same,Population Tubulin-Different-Phenotype (%),[2],79% and 82%
same,Total Cell Count,[2],570 and 542
same,Population Apoptotic (%),[3],54% and 36%
same,Population Fragmented Nuclei (%),[3],5% and 6%
same,Population Healthy Nuclei (%),[3],83% and 85%
same,Population Hoechst High Intensity Objects (%),[3],7% and 6%
same,Population Membrane Permeable-Phenotype (%),[3],3% and 5%
same,Population Mitochondria Different-Phenotype (%),[3],6% and 4%
same,Population Mitotic Cells (%),[3],45% and 63%
same,Population Normal (%),[3],92% and 93%
same,Population Pyknosed Nuclei (%),[3],10% and 8%
same,Population Tubulin-Different-Phenotype (%),[3],33% and 26%
same,Total Cell Count,[3],845 and 846
same,Population Apoptotic (%),[4],46% and 53%
same,Population Fragmented Nuclei (%),[4],3% and 4%
same,Population Healthy Nuclei (%),[4],84% and 83%
same,Population Hoechst High Intensity Objects (%),[4],5%
same,Population Membrane Permeable-Phenotype (%),[4],3% and 1%
same,Population Mitochondria Different-Phenotype (%),[4],31% and 20%
same,Population Mitotic Cells (%),[4],53% and 46%
same,Population Normal (%),[4],94%
same,Population Pyknosed Nuclei (%),[4],11% and 12%
same,Population Tubulin-Different-Phenotype (%),[4],69% and 64%
same,Total Cell Count,[4],762 and 740
same,Population Apoptotic (%),[5],16% and 24%
same,Population Fragmented Nuclei (%),[5],12% and 11%
same,Population Healthy Nuclei (%),[5],83% and 84%
same,Population Hoechst High Intensity Objects (%),[5],7%
same,Population Membrane Permeable-Phenotype (%),[5],5% and 4%
same,Population Mitochondria Different-Phenotype (%),[5],0%
same,Population Mitotic Cells (%),[5],83% and 75%
same,Population Normal (%),[5],92%
same,Population Pyknosed Nuclei (%),[5],3%
same,Population Tubulin-Different-Phenotype (%),[5],12% and 11%
same,Total Cell Count,[5],2086 and 2004
same,Population Apoptotic (%),[6],26% and 38%
same,Population Fragmented Nuclei (%),[6],9% and 7%
same,Population Healthy Nuclei (%),[6],85% and 86%
same,Population Hoechst High Intensity Objects (%),[6],7% and 8%
same,Population Membrane Permeable-Phenotype (%),[6],3% and 1%
same,Population Mitochondria Different-Phenotype (%),[6],9%
same,Population Mitotic Cells (%),[6],73% and 61%
same,Population Normal (%),[6],92% and 91%
same,Population Pyknosed Nuclei (%),[6],5%
same,Population Tubulin-Different-Phenotype (%),[6],48% and 46%
same,Total Cell Count,[6],1391 and 1324
CS(=O)(=O)c1ccc(C(=O)Nc2ccc(F)c(COc3ccc(Br)cc3CNCCO)c2)c(Cl)c1.O=CO,Population Apoptotic (%),[1],55% and 59%
same,Population Healthy Nuclei (%),[1],78% and 76%
same,Population Mitotic Cells (%),[1],44% and 40%
same,Total Cell Count,[1],571 and 534
same,Population Apoptotic (%),[2],71% and 70%
same,Population Healthy Nuclei (%),[2],84% and 78%
same,Population Mitotic Cells (%),[2],28% and 30%
same,Total Cell Count,[2],446 and 461
same,Population Apoptotic (%),[3],57% and 61%
same,Population Healthy Nuclei (%),[3],79% and 77%
same,Population Mitotic Cells (%),[3],42% and 38%
same,Total Cell Count,[3],845 and 808
same,Population Apoptotic (%),[4],72% and 81%
same,Population Healthy Nuclei (%),[4],75%
same,Population Mitotic Cells (%),[4],28% and 18%
same,Total Cell Count,[4],456
same,Population Apoptotic (%),[5],30% and 39%
same,Population Healthy Nuclei (%),[5],79% and 83%
same,Population Mitotic Cells (%),[5],69% and 60%
same,Total Cell Count,[5],2082 and 1679
same,Population Apoptotic (%),[6],82% and 80%
same,Population Healthy Nuclei (%),[6],75%
same,Population Mitotic Cells (%),[6],17% and 19%
same,Total Cell Count,[6],675 and 612

# — ChEMBL document CHEMBL5303300, “EUbOPEN Chemogenomics Library - Multiplex” (2023)
